The source of these data is publication PMC3496166 (Scientific Reports, 2012).

As a reminder, the Kd is the free concentration of one partner at which half of the binding sites on the other are occupied at equilibrium, for simple one-to-one binding. Lower therefore signals tighter binding.

Like-named read-outs stand apart in the source and are kept apart here.

Data set [1] deals with EF-G (Escherichia coli, UniProt P0A6M8). Description: isothermal titration calorimetry. Format: binding. Put shortly: (§1)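 Assay used 6His-tagged E. coli protein, purified with an added Ni-NTA step. ITC ran at 5 or 25°C in pH 7.5 phosphate buffer (5 mM K2HPO4, 95 mM KCl, 5 mM MgCl2, 1 mM DTT, 10% glycerol). G nucleotide or 27-nt SRL RNA (50–500 μM in syringe) was titrated into protein (5–40 μM in cell), some runs with 500 μM nucleotide or 200 μM SRL added. Dilution heat subtracted; one-site nonlinear fit.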
Sequence of EF-G (Escherichia coli, UniProt P0A6M8) (P0A6M8 2-704): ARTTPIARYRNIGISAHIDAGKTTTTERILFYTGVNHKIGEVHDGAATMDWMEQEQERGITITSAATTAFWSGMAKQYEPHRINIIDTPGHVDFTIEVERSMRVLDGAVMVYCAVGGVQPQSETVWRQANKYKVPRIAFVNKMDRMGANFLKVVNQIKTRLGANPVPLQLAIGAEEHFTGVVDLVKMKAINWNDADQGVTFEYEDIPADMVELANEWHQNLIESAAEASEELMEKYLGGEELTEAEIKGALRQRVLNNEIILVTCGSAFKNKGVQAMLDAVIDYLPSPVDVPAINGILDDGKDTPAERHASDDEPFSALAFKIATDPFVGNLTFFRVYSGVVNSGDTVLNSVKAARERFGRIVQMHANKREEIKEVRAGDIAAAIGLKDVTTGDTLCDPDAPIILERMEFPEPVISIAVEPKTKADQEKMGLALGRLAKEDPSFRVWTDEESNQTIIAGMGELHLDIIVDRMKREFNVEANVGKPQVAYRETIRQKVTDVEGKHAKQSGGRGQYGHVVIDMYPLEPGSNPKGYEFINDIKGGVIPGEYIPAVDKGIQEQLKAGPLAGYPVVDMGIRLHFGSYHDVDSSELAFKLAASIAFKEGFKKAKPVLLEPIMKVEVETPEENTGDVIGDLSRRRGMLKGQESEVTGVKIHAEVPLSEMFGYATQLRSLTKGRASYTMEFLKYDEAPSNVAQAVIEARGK
In general terms: In ITC the heat of successive injections is recorded.

Data set [2] addresses IF2 (Escherichia coli, UniProt P0A705). The experiment in a line: isothermal titration calorimetry. Format: binding. Put shortly:
as §1

For data set [3], the target named is T1, EF-G (E. coli, UniProt P0A6M8 1-704). The experiment in a line: ITC.
T1 sequence (P0A6M8 whole entry): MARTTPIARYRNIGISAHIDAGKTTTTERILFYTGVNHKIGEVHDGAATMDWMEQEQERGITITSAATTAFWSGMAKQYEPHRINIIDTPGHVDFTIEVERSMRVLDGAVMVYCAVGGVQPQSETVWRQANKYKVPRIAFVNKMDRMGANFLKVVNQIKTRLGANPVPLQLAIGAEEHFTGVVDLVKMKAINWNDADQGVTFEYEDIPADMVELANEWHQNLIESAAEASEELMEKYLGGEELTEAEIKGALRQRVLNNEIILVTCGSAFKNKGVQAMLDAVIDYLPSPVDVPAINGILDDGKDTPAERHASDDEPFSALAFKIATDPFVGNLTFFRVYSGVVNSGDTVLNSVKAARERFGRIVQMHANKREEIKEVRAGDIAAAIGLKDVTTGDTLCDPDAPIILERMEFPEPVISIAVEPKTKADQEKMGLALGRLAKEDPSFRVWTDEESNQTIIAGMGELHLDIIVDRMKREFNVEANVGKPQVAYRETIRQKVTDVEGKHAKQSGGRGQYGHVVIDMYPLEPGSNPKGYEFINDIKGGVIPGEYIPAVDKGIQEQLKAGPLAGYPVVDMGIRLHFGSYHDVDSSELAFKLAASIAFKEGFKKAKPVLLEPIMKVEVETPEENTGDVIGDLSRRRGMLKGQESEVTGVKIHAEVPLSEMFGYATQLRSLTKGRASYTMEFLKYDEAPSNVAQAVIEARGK
Data set [4] has as its target T1, EF-G. The experiment in a line: ITC. This is another data set of the same source.
Data set [5] has as its target T2, IF2 (E. coli, UniProt P0A705 1-890). Description: ITC.
Data set [6] deals with T1, EF-G. Description: ITC. This is another data set of the same source.
In data set [7] the target is T2, IF2. The experiment in a line: ITC. The source holds these as a separate data set.

Sequence of IF2 (Escherichia coli, UniProt P0A705) (P0A705 whole entry): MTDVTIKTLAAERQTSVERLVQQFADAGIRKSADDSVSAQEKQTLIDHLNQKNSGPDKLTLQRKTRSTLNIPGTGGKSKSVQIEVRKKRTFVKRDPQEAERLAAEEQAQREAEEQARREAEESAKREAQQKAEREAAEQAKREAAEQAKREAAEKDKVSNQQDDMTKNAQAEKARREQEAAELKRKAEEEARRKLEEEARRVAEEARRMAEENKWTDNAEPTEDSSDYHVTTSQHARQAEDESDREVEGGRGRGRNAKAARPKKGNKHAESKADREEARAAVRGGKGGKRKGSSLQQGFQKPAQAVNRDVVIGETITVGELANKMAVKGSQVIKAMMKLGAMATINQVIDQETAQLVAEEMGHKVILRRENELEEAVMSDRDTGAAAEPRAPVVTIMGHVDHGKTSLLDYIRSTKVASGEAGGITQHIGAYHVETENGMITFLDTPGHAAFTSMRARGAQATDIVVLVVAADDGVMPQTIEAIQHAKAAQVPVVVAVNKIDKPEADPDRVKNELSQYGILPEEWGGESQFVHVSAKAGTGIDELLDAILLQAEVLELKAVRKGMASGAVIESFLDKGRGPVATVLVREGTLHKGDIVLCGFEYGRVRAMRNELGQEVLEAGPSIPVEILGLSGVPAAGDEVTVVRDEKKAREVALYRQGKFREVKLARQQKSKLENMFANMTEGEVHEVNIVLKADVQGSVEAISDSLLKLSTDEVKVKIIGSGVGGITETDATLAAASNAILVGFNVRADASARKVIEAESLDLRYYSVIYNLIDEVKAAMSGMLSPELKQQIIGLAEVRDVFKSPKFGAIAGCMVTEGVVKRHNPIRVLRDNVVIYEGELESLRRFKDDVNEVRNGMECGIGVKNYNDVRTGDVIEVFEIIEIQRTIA
T2 sequence (P0A705 whole entry): as above

As for `Nc1nc2c(ncn2[C@@H]2O[C@H](COP(=O)(O)OP(=O)(O)OP(=O)(O)O)[C@@H](O)[C@H]2O)c(=O)[nH]1` [GTP], the Kd on EF-G [1] came out at 2700 nM; on IF2 [2], 6700 nM.

Consider `Nc1nc2c(ncn2[C@@H]2O[C@H](COP(=O)(O)OP(=O)(O)O)[C@@H](O)[C@H]2O)c(=O)[nH]1` [GDP], for which the equilibrium dissociation constant (Kd) on EF-G [1] stood at 1800 nM; at IF2 [2], 1600 nM.

In the case of GGGCUCCUAGUACGAGAGGACCGGAGU (structured_RNA) [SRL RNA wt (27 nt)], the Kd was 3700 nM with EF-G [3]; 5900 nM with EF-G [4]; 670 nM in the data set with IF2 [5]; 4200 nM with EF-G [6]; 1000 nM with IF2 [7].
